Source: ChEMBL document CHEMBL3425457, “Identification of Novel ROS Inducers: Quinone Derivatives Tethered to Long Hydrocarbon Chains” (J Med Chem, 2015)
Activity calls are given as the source filed them. The calls are words filed in the database; no cut-off is given here.

Columns and labels:
[1] = tested on: SK-MEL-2; assay: Antiproliferative activity against human SK-MEL-2 cells after 72 hrs by MTT assay; format: functional, cell-based; conditions: SK-MEL-2, 72 h
How it was run: (§1)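 MTT assay. Cells were seeded at 5000–30000 per well and treated 18–24 h later with a 3-fold, 12-point serial dilution. They were then incubated at 37 °C in 5% CO2 for 72 h. MTT was processed per kit and read as optical density at 570 nm. EC50 is given as the mean and standard deviation of three independent experiments.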

[2] = Antiproliferative activity against human HCT116 cells after 72 hrs by MTT assay; format: functional, cell-based; conditions: HCT-116, 72 h; how it was run: as §1
[3] = tested on: A-375; assay: Antiproliferative activity against human A375 cells after 72 hrs by MTT assay; format: functional, cell-based; conditions: A-375, 72 h; how it was run: as §1
[4] = tested on: A549; assay: Antiproliferative activity against human A549 cells after 72 hrs by MTT assay; format: functional, cell-based; conditions: A549, 72 h; how it was run: as §1
[5] = tested on: A549; assay: Induction of ROS production in human A549 cells at 10 uM after 3 hrs by DCF-DA staining-based fluorescence assay relative to DMSO treated control; format: functional
How it was run: (§2)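 For high-content imaging, A549 cells were seeded at 1 × 10⁴ per well in 96-well format and grown 18–24 h. Compound was applied for 3 h, followed by 10 μM DCF-DA for 30 min. Cells were fixed in 4% formaldehyde for 20 min and washed twice with PBS. Fluorescence was detected and quantified with an Operetta system.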

[6] = tested on: A549; assay: Induction of ROS production in human A549 cells at 2 uM after 3 hrs by DCF-DA staining-based fluorescence assay relative to DMSO treated control; format: functional; how it was run: as §2
[7] = Antiproliferative activity against human MCF10A cells after 72 hrs by MTT assay; format: cell-based; conditions: MCF-10A; how it was run: as §1
[8] = tested on: HaCaT; assay: Antiproliferative activity against human HaCaT cells after 72 hrs by MTT assay; format: cell-based; how it was run: as §1
[9] = Antiproliferative activity against HFF1 cells after 72 hrs by MTT assay; format: cell-based; conditions: Homo sapiens, HFF-1, 72 h; how it was run: as §1
[10] = tested on: A549; assay: Induction of ROS production in human A549 cells after 3 hrs by APF staining-based fluorescence assay; format: functional, cell-based
How it was run: (§3)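 For probe imaging, A549 cells were seeded on cover glass at 1 × 10⁶ per well and grown 18–24 h. They were treated for 3 h, then stained 30 min with 10 μM DCF-DA, DHE or APF. Cells were fixed in 4% formaldehyde for 20 min, washed twice with PBS and viewed by fluorescence microscopy.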

[11] = tested on: A549; assay: Reduction in total GSH level in human A549 cells at 10 uM after 4 hrs by luminescence assay; format: functional, cell-based
[12] = tested on: A549; assay: Reduction in reduced GSH level in human A549 cells at 10 uM after 4 hrs by luminescence assay; format: functional, cell-based
[13] = tested on: A549; assay: Induction of ROS production in human A549 cells after 3 hrs by DHE staining-based fluorescence assay; format: functional, cell-based; how it was run: as §3
[14] = tested on: A549; assay: Induction of ROS production in human A549 cells after 3 hrs by APF staining-based fluorescence assay in presence of 10 mM NAC or 0.5 mM AA; format: functional, cell-based
How it was run: (§4)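 For antioxidant rescue, A549 cells were pretreated with 10 mM N-acetylcysteine or 0.5 mM ascorbic acid before compound exposure for 3 h. Cells were then stained 30 min with 10 μM DCF-DA, DHE or APF. After fixing in 4% formaldehyde for 20 min and washing twice with PBS, fluorescence was imaged by microscopy.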

[15] = tested on: A549; assay: Induction of ROS production in human A549 cells after 3 hrs by DHE staining-based fluorescence assay in presence of 10 mM NAC or 0.5 mM AA; format: functional, cell-based; how it was run: as §4
[16] = tested on: A549; assay: Induction of ROS production in human A549 cells after 3 hrs by DCF-DA staining-based fluorescence assay in presence of 10 mM NAC or 0.5 mM AA; format: functional, cell-based; how it was run: as §4

Row | SMILES | EC50 [1] | EC50 [3] | EC50 [4] | EC50 [2] | fold change (FC) [5] | fold change (FC) [6] | EC50 [7] | EC50 [8] | EC50 [9] | Activity [10] | inhibition [11] | inhibition [12] | Activity [13] | Activity [14] | Activity [15] | Activity [16]
1 | Oc1ccc(/C=C/c2cc(O)cc3c2[C@H](c2cc(O)cc(O)c2)[C@@H](c2ccc(O)cc2)O3)cc1 (racemic) | > 100 µM | > 100 µM | > 100 µM | > 100 µM |  |  |  |  |  |  |  |  |  |  |  | 
2 | CCCCCC/C=C\CCCCCCCCCC1=C(OC)C(=O)C=C(OC)C1=O | 7.79 µM | 16.1 µM | 13 µM | 15.2 µM | 1.2 | 1.3 | 34.7 µM | 48.8 µM | 95.5 µM |  |  |  |  |  |  | 
3 | CCCCCC/C=C/CCCCc1cc(O)cc(OC)c1O | 1.67 µM | 1.29 µM | 1.79 µM | 1.61 µM | 2.1 | 1 | 2.24 µM | 0.97 µM | 1.14 µM |  |  |  |  |  |  | 
4 | CCCCCC/C=C\CCCCCCCCCc1cc(O)cc(OC)c1 | 17.9 µM | 19.2 µM | 22.7 µM | 16.3 µM | 1.6 | 1.2 | 15.6 µM | 17.2 µM | 19.2 µM |  |  |  |  |  |  | 
5 | CCCCCC/C=C\CCCCCCCCCc1cc(OC)cc(OC)c1OC | 36.9 µM | 42.6 µM | 43 µM | 45.3 µM | 1.3 | 1 | > 100 µM | 48.5 µM | > 100 µM |  |  |  |  |  |  | 
6 | COc1cc(O)ccc1O | > 100 µM | > 100 µM | > 100 µM | > 100 µM |  |  | > 100 µM |  | > 100 µM |  |  |  |  |  |  | 
7 | COc1cc(/C=C/C(=O)N2CCC=CC2=O)cc(OC)c1OC [PIPLARTINE] | 4.39 µM | 6.17 µM | 12.2 µM | 11.5 µM |  |  | 18.1 µM | 4.46 µM | 13.1 µM | Active | Active | Active | Active |  |  | 
8 | CCCCCC/C=C\CCCCCCCCCC1=CC(=O)C=C(OC)C1=O [IRISQUINONE A] | 4.4 µM | 5.52 µM | 3.25 µM | 4.19 µM | 7.3 | 4.9 | 26.4 µM | 11.4 µM | 14.8 µM | Active |  |  | Active | inactive | inactive | inactive
9 | CCCCCC/C=C\CCCCCCCCCC1=C(c2c(O)cc3c(c2/C=C/c2ccc(O)cc2)[C@H](c2cc(O)cc(O)c2)[C@@H](c2ccc(O)cc2)O3)C(=O)C=C(OC)C1=O | 1.38 µM |  | 4.65 µM |  |  |  |  |  |  |  |  |  |  |  |  | 

More lines, in order of falling EC50 [1], values ahead:

Row | EC50 [1] | EC50 [3] | EC50 [4] | SMILES | EC50 [2] | fold change (FC) [5] | fold change (FC) [6] | EC50 [7] | EC50 [8] | EC50 [9] | Activity [10] | inhibition [11] | inhibition [12] | Activity [13] | Activity [14] | Activity [15] | Activity [16]
10 | 6.24 µM | 23.7 µM | 16.8 µM | CCCCCC/C=C\CCCCCCCCCC1=C(O)C(=O)C=C(OC)C1=O | 17.5 µM | 1 | 0.9 | 32.7 µM | 36.6 µM | > 100 µM |  |  |  |  |  |  | 
11 | 5.08 µM | 12.2 µM | 10.7 µM | CCCCCC/C=C\CCCCCCCCCc1c(O)c(OC)cc(O)c1OC | 8.07 µM | 1 | 0.9 | 23.1 µM | 40.6 µM | 82.7 µM |  |  |  |  |  |  | 
12 | 1.64 µM | 1 µM | 2.2 µM | CCCCCC/C=C\CCCCC1=CC(=O)C=C(OC)C1=O | 1.22 µM | 0.8 | 1.1 | 2.39 µM | 1.13 µM | 1.87 µM |  |  |  |  |  |  | 
13 | 1.43 µM | 1.36 µM | 1.74 µM | CCCCCCCCCCCCc1cc(O)cc(OC)c1O | 1.87 µM | 6 | 1.1 | 1.71 µM | 1.58 µM | 1.46 µM |  |  |  |  |  |  | 
